From ChEMBL document CHEMBL3098119, “Exploring naphthyl-carbohydrazides as inhibitors of influenza A viruses” (Eur J Med Chem, 2014)
Active and inactive are the calls of the source. The rule behind the calls is not given here.

What was measured:
Influenza A virus [1] = test: Antiviral activity against Influenza A virus (A/udorn/307/1972 H3N2) infected in MDCK cells assessed as reduction in viral RNA titer at 4 to 8 uM after 24 hrs by RT-qPCR analysis; format: functional, organism-based
How it was run: (§1)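 Infection was the same: MDCK, Ud virus at moi 0.001 PFU/cell, 1 h adsorption, then compound at 4 or 8 μM in 1% DMSO medium. Supernatant was sampled at 24, 36 and 48 h. Neuraminidase-segment vRNA was reverse transcribed in duplicate (forward primer 1.25 μM, 12 h, 37 C), then amplified by probe qPCR in duplicate (primers 0.8 μM, probe 0.24 μM, 50 cycles). Results were normalized to the start of infection.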

Influenza A virus [2] = test: Antiviral activity against Influenza A virus (A/udorn/307/1972 H3N2) infected in MDCK cells assessed as inhibition of viral replication at 4 to 8 uM after 24 hrs by hemagglutination assay; format: functional, organism-based
How it was run: (§2)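 MDCK cells infected with Ud virus at moi 0.001 PFU/cell. After 1 h adsorption, compound was added at 4 or 8 μM in medium containing 1% DMSO. Medium aliquots were taken at 24, 36 and 48 h and assayed for hemagglutinin (HA) titre. Infected cells without inhibitor served as the control.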

Influenza A virus [3] = test: Antiviral activity against Influenza A virus (A/udorn/307/1972 H3N2) infected in MDCK cells assessed as reduction in viral RNA titer at 8 uM after 24 to 48 hrs by RT-qPCR analysis; format: functional, organism-based; how it was run: as §1
Influenza A virus [4] = test: Antiviral activity against Influenza A virus (A/udorn/307/1972 H3N2) infected in MDCK cells assessed as inhibition of viral replication at 8 uM after 24 to 48 hrs by hemagglutination assay; format: functional, organism-based; how it was run: as §2
MDCK = test: Cytotoxicity against MDCK cells infected with Influenza A virus (A/udorn/307/1972 H3N2) at 4 uM after 24 to 48 hrs by CellTiter-Glo cell viability assay; format: cell-based, Canis lupus familiaris; details: dog
How it was run: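 CellTiter-Glo ATP luminescence was measured in MDCK cells infected with Ud virus at low multiplicity, with or without 4 μM compound. Cells were lysed at several times over the 48 h infection.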

Influenza A virus [5] = test: Antiviral activity against Influenza A virus (A/udorn/307/1972 H3N2) infected in MDCK cells assessed as reduction in viral RNA titer up to 6.5 hrs by RT-qPCR analysis; format: functional, organism-based
Influenza A virus [6] = test: Antiviral activity against Influenza A virus (A/udorn/307/1972 H3N2) infected in MDCK cells assessed as reduction in viral RNA titer at 4 to 8 uM after 24 to 48 hrs by RT-qPCR analysis relative to control; format: functional; how it was run: as §1
Influenza A virus [7] = test: Antiviral activity against Influenza A virus (A/udorn/307/1972 H3N2) infected in MDCK cells assessed as inhibition of viral replication at 4 to 8 uM after 24 to 48 hrs by hemagglutination assay; format: functional, organism-based; how it was run: as §2
Influenza A virus [8] = test: Antiviral activity against Influenza A virus (A/udorn/307/1972 H3N2) infected in MDCK cells assessed as reduction in viral RNA titer at 4 uM after 36 to 48 hrs by RT-qPCR analysis; format: functional, organism-based; how it was run: as §1
Influenza A virus [9] = test: Antiviral activity against Influenza A virus (A/udorn/307/1972 H3N2) infected in MDCK cells assessed as inhibition of viral replication at 4 uM after 36 to 48 hrs by hemagglutination assay; format: functional, organism-based; how it was run: as §2
Influenza A virus [10] = test: Antiviral activity against Influenza A virus (A/udorn/307/1972 H3N2) infected in MDCK cells assessed as reduction in viral RNA titer at 4 uM after 36 hrs by RT-qPCR analysis; format: functional, organism-based; how it was run: as §1
Influenza A virus [11] = test: Antiviral activity against Influenza A virus (A/udorn/307/1972 H3N2) infected in MDCK cells assessed as inhibition of viral replication at 4 uM after 36 hrs by hemagglutination assay; format: functional, organism-based; how it was run: as §2
Influenza A virus [12] = test: Antiviral activity against Influenza A virus (A/udorn/307/1972 H3N2) infected in MDCK cells assessed as reduction in viral RNA titer at 4 uM after 48 hrs by RT-qPCR analysis; format: functional, organism-based; how it was run: as §1
Influenza A virus [13] = test: Antiviral activity against Influenza A virus (A/udorn/307/1972 H3N2) infected in MDCK cells assessed as inhibition of viral replication at 4 uM after 48 hrs by hemagglutination assay; format: functional, organism-based; how it was run: as §2

| SMILES | inhibition (Influenza A virus [3]) | inhibition (Influenza A virus [4]) | inhibition (Influenza A virus [8]) | inhibition (Influenza A virus [9]) | further results |
| --- | --- | --- | --- | --- | --- |
| CC/C(=N\NC(=O)c1cc2ccccc2cc1O)c1ccc2c(c1)CCCC2 | Active | Active | – | – | inhibition (Influenza A virus [1]): Active; inhibition (Influenza A virus [2]): Active |
| O=C(N/N=C(\c1ccccc1)c1ccc2c(c1)CCCC2)c1cc2ccccc2cc1O | – | – | – | – | Activity (MDCK): Non-toxic; inhibition (Influenza A virus [5]): Active; fold change (FC) (Influenza A virus [6]): 1000; inhibition (Influenza A virus [7]): Active |
| O=C(N/N=C(/c1ccc2c(c1)CCCC2)C1CCCCC1)c1cc2ccccc2cc1O | – | Active | Active | Active | inhibition (Influenza A virus [10]): Active; inhibition (Influenza A virus [11]): Active |
| O=C(N/N=C(/c1ccc2c(c1)CCCC2)C1CCCC1)c1cc2ccccc2cc1O | Active | Active | Active | Active | – |
| CN(C)CCC/C(=N\NC(=O)c1cc2ccccc2cc1O)c1ccc2c(c1)CCCC2 | Active | Active | inactive | inactive | – |
| O=C(N/N=C(/c1ccc2c(c1)CCCC2)C1CC1)c1cc2ccccc2cc1O | Active | Active | – | – | – |
| O=C(N/N=C(\CCCCl)c1ccc2c(c1)CCCC2)c1cc2ccccc2cc1O | Active | Active | inactive | inactive | – |
| CC(C)/C(=N\NC(=O)c1cc2ccccc2cc1O)c1ccc2c(c1)CCCC2 | – | – | – | – | inhibition (Influenza A virus [1]): Active; inhibition (Influenza A virus [2]): Active |
| CCC/C(=N\NC(=O)c1cc2ccccc2cc1O)c1ccc2c(c1)CCCC2 | Active | Active | – | – | inhibition (Influenza A virus [12]): inactive; inhibition (Influenza A virus [13]): inactive |
